Screens deposited in PubChem by several laboratories.
Only some compounds are listed: those with a hit (about 4.1% of all), similar ones and a draw of the others.
KCNQ1 act – potentiates or activates the human KCNQ1 potassium channel; P51787; CHO-K1 KCNQ1, thallium flux FluxOR fluorescence; hits give high values; B-score at 10 µM; actives 0.35% (n = 310,000); AID 2648;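 active means fluorescence ratio B-score, a plate-corrected score, at least three library SD, with initial intensity B-score within 5 SD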
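Schedule – 37 °C overnight plating, 90-min dark dye load, 20-min compound pretreatment · System – stable KCNQ1 CHO-K1 line · Probe or stimulus – thallium- and potassium-containing depolarizing buffer · Measured by – kinetic FluxOR fluorescence, 10 s baseline plus 110 s post-stimulus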
hERG protect – hERG (human) protection from proarrhythmic block; actives 0.51% (n = 310,000); Q12809; CHO-hERG, FluxOR thallium flux, dofetilide IC70 present; activation (rescue from dofetilide block), less the hit threshold, % at 10 µM;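 active means activation above the mean of controls blocked by dofetilide plus 5 SD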;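 further: thallium influx through hERG after potassium depolarization seen as dye fluorescence rise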
KCNQ1 block – inhibitors of human KCNQ1 potassium channel | P51787 | CHO-K1 KCNQ1, FluxOR thallium flux fluorescence; hits give high values | B-score at 10 µM | actives 1.3% (n = 310,000) | AID 2642;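 active means compounds whose thallium flux B-score, printed positive for inhibition, exceeds three library SD while starting fluorescence stays within three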;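 further: channel opened by potassium depolarization with thallium stimulus after 20 min compound exposure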
KCC2 mod – modulators of human KCC2 chloride dependent transport; B-score of Tl+ flux slope (higher = more flux/activation; lower = inhibition) at 10 µM; AID 1456; KCC2 cells, thallium flux FluoZin-2 fluorescence; actives 2.2% (n = 190,000);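 active means thallium flux slope and its plate-corrected score both differing from the plate sample mean at a set confidence after two filtering rounds, in either direction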;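 further: slope of fluorescence scaled to starting intensity during 10 to 20 s after thallium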
KCNK9 block – human KCNK9 channel inhibition. Q9NPC2. HEK293 KCNK9, FluxOR thallium flux fluorescence; hits give low values. B-score at 10 µM. actives 1.2% (n = 310,000);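 active means ratio B-score over 3 SD below the library mean, with starting fluorescence within 5 SD of its mean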;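 further: negative B-score means less thallium flux so channel inhibition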
KCNK3 inh – human KCNK3 channel inhibition, primary screen | CHO-KCNK3 thallium flux, FluxOR fluorescence; hits give low values | B-score at 10 µM | actives 0.84% (n = 340,000) | AID 602410;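 active means B-score under library mean minus 4 SD, starting fluorescence ratio at most library mean plus 5 SD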;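 further: more negative B-score means stronger inhibition of thallium flux through KCNK3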
KCNQ1 block val – human KCNQ1 channel inhibition, validation assay; shares compounds with KCNQ1 block; KCNQ1 cell line, FluxOR thallium flux fluorescence; inhibition, % at 10 µM; actives 93% (n = 1,600);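 active means primary screen active, with duplicate mean exceeding buffer control mean plus 3 SD of buffer wells, cut at about 28% in these data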;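 further: 0% = buffer control ratio and 100% = XE991 inhibitor control ratio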
CHO Tl flux – counter-screen for KCNQ1 inhibitors: effect in parental CHO cells; shares compounds with KCNQ1 block; parental CHO-K1, FluxOR thallium flux fluorescence ratio; hits give low values; zero means no signal rise above baseline; fluorescence ratio (Tl flux) at 10 µM; actives 21% (n = 1,600); AID 588366;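 active means mean of duplicate thallium-flux fluorescence ratios in parental host cells more than 5 SD below the buffer control mean, cut at about 0.38 in these data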;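 further: ratio is peak minus minimum fluorescence divided by baseline fluorescence; actives read low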
KCNQ1 APC inh – human KCNQ1 inhibition validated by electrophysiology; shares compounds with KCNQ1 block; KCNQ1-CHO cells, automated patch clamp current; calls only at 10 µM; actives 20% (n = 490); AID 624120;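 active means KCNQ1 current drop exceeding 3 SD of negative control wells, seen in both duplicate runs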;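 further: steady state current during a 2 s step from -80 to +40 mV; negative values mean current inhibition and positive values mean potentiation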
KCNQ2 inh – KCNQ1 inhibitor that also blocks rat KCNQ2 channel. shares compounds with KCNQ1 block. KCNQ2 cells, FluxOR thallium flux fluorescence. inhibition, % at 10 µM. actives 71% (n = 1,600). AID 651746;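 active means mean percent inhibition of the KCNQ2 thallium signal more than 5 SD above the buffer-only control wells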;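 further: KCNQ2 expressed in CHO cells; 0% = buffer control wells and 100% = XE-991 inhibitor control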
Target sequence (O88943 whole entry, looked up): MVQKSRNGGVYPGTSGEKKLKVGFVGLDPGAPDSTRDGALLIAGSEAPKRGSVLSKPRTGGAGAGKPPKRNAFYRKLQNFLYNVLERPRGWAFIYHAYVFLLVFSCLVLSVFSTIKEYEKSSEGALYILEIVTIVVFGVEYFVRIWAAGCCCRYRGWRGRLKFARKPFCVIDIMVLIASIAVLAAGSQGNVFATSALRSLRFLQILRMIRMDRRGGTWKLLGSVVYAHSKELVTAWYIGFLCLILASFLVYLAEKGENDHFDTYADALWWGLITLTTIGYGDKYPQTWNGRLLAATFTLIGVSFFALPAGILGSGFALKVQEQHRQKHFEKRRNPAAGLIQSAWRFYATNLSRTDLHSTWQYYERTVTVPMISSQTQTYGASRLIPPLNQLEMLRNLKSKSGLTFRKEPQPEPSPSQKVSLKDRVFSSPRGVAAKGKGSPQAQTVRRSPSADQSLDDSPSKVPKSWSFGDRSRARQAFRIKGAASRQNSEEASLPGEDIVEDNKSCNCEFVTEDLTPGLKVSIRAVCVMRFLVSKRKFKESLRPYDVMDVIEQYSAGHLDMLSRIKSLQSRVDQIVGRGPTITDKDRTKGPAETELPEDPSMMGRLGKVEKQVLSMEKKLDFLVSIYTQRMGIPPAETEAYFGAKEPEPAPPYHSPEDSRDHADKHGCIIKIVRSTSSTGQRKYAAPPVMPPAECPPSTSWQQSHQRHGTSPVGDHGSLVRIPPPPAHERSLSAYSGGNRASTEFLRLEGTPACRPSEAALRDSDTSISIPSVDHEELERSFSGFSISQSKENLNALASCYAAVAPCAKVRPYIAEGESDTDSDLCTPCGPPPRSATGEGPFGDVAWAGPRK
KCNQ1 KCNE1 spec – human KCNQ1/KCNE1 inhibition in KCNQ1 specificity screen; shares compounds with KCNQ1 block; KCNQ1/KCNE1 cells, FluxOR thallium flux fluorescence; inhibition, % at 10 µM; actives 77% (n = 1,600); AID 652147;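 active means mean percent inhibition of duplicate wells above the buffer-only control mean plus 3 SD of those controls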;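 further: 0% = buffer only wells and 100% = XE-991 inhibitor control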
Numbers without * were called inactive; i = inactive; . = not tested or not shown; + = active, no number.

SMILES	KCNQ1 act	hERG protect	KCNQ1 block	KCC2 mod	KCNK9 block	KCNK3 inh	KCNQ1 block val	CHO Tl flux	KCNQ2 inh	KCNQ1 KCNE1 spec	others
Cc1nnc2ccc(Oc3ccc(-c4ccccc4)cc3)nn12	i	-17	9*	-3.4	i	i	67*	0.47	i	i
Cc1ccc(O)c(-c2cc3ccccc3[nH]2)c1	i	-6	10*	0.57	i	i	132*	0.46	i	166%*
CCc1ccccc1N1CCN(S(=O)(=O)c2cc(OC)ccc2OC)CC1	i	-15	6*	-1.2	i	i	106*	0.43	95%*	142%*	KCNQ1 APC inh=+
O=c1c2ccccc2nc(SCc2cccc(F)c2)n1C1CCCC1	i	-19	7*	0.93	i	i	96*	0.49	81%*	114%*	KCNQ1 APC inh=i
CC1CN(S(=O)(=O)c2cc(C(=O)N3CCCCC3C)ccc2Cl)CC(C)O1 (stereo not drawn)	.	.	.	.	.	i	.	.	.	.
CCOC(=O)/C=C1/N(C)c2ccccc2C1(C)C	i	-10	i	-0.96	i	i	.	.	.	.
CCN(CC)c1ccc(O)c(C=Nc2ccc(C)c(C)c2)c1	i	-9	11*	0.08	i	i	150*	0.44	110%*	166%*	KCNQ1 APC inh=i
CCOc1cc(C(=O)Nc2ccc(S(=O)(=O)N3CCCCC3)cc2)ccc1OCC(=O)N1CCOCC1	i	-13	i	.	i	i	.	.	.	.
Cc1cc(Nc2ccccc2)nc2cc(O)ccc12	i	-19	7*	-1.6	i	i	40*	0.47	i	i
CCOC(=O)C1C(=O)C=C(c2ccc(C)cc2)CC1c1ccccc1 (stereo not drawn)	i	-16	i	1.4	i	i	.	.	.	.
Cc1ccc(C(=O)NC(C)C(c2cccs2)N2CCCC2)s1 (stereo not drawn)	i	-3	i	-0.18	i	i	.	.	.	.
Cc1cccc(N2CCN(C(=O)CNC(=O)Cc3ccccc3)CC2)c1C	.	.	.	.	.	i	.	.	.	.
Cc1ccc(S(=O)(=O)N2CCN(C(=O)COC(=O)C3CCC3)CC2)cc1	i	-11	i	.	i	i	.	.	.	.
Fc1cccc(NC(=S)NC2CCCCCCC2)c1	i	-7	8*	.	i	i	105*	0.47	75%*	88%*	KCNQ1 APC inh=+
CCOc1ccc2noc3c2c1C(=O)c1ccccc1-3	i	-48	32*	.	i	i	+	0.018*	i	i
NC(=O)CSc1nc(C23CC4CC(CC(C4)C2)C3)nc2ccccc12	i	-17	6*	-0.73	i	i	91*	0.39	i	94%*	KCNQ1 APC inh=i
NS(=O)(=O)c1ccc(NC(=O)Nc2cccc(Cl)c2)cc1	i	-19	i	.	i	i	.	.	.	.
O=[N+]([O-])c1ccc(-c2ccc(/C=N/Nc3nc(N4CCCCC4)nc(N4CCCCC4)n3)o2)cc1	i	-7	i	0.63	i	i	.	.	.	.
CC(C)c1ccc(-c2cc(C(=O)N3CCOCC3)c3cc(Br)ccc3n2)cc1	i	-12	6*	.	i	i	40*	0.43	131%*	i
CCC(C)(C)c1ccc(OCC(=O)Nc2ccncc2)cc1	i	-23	8*	.	i	i	138*	0.44	92%*	72%*	KCNQ1 APC inh=i
